Values after ≈ are worked out from the molar mass of the structure shown.
What was measured:
Staphylococcus aureus [1] = test: Antibacterial activity against multidrug-resistant Staphylococcus aureus isolate 1344 by broth microdilution assay; assay type: functional
Outline: (§1)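 Broth microdilution MIC per CLSI guidelines against clinical MRSA isolates, for β-lactams and test compound alone and in combination. Compounds were dissolved in DMSO. Growth was read by eye, in duplicate. FIC index = FIC(compound) + FIC(drug); synergy defined as FIC index ≤0.5.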

Staphylococcus aureus [2] = test: Antibacterial activity against multidrug-resistant Staphylococcus aureus isolate 2895 by broth microdilution assay; assay type: functional; outline: as §1
Staphylococcus aureus [3] = test: Antibacterial activity against multidrug-resistant Staphylococcus aureus isolate 2919 by broth microdilution assay; assay type: functional; outline: as §1
Staphylococcus aureus [4] = test: Synergistic antibacterial activity against multidrug-resistant Staphylococcus aureus isolate 2901 in presence of amoxicillin by broth microdilution assay; assay type: functional
Outline: (§2)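 CLSI broth microdilution on clinical MRSA isolates. MICs were measured for the β-lactam alone, the test agent alone and the two combined. Compounds were dissolved in DMSO, and growth inhibition was scored by eye. FIC index is the sum, over both agents, of MIC in combination divided by MIC alone. An FIC index ≤0.5 was taken as synergy.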

Staphylococcus aureus [5] = test: Synergistic antibacterial activity against multidrug-resistant Staphylococcus aureus isolate 1402 in presence of amoxicillin by broth microdilution assay; assay type: functional
Outline: (§3)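 Clinical MRSA isolate panel; compound and β-lactam tested alone and in combination by CLSI broth microdilution, compounds dissolved in DMSO, growth inhibition scored by eye, run in duplicate. FIC index = FIC(compound) + FIC(drug), each the MIC in combination divided by the MIC alone; an index ≤ 0.5 was called synergy.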

Staphylococcus aureus [6] = test: Synergistic antibacterial activity against multidrug-resistant Staphylococcus aureus isolate 774 in presence of amoxicillin by broth microdilution assay; assay type: functional
Staphylococcus aureus [7] = test: Synergistic antibacterial activity against multidrug-resistant Staphylococcus aureus isolate 85 in presence of amoxicillin by broth microdilution assay; assay type: functional
Staphylococcus aureus [8] = test: Synergistic antibacterial activity against multidrug-resistant Staphylococcus aureus isolate 1136 in presence of methicillin by broth microdilution assay; assay type: functional; outline: as §3
Staphylococcus aureus [9] = test: Synergistic antibacterial activity against multidrug-resistant Staphylococcus aureus isolate 2895 in presence of methicillin by broth microdilution assay; assay type: functional; outline: as §2
Staphylococcus aureus [10] = test: Synergistic antibacterial activity against multidrug-resistant Staphylococcus aureus isolate 757 in presence of methicillin by broth microdilution assay; assay type: functional
Staphylococcus aureus [11] = test: Synergistic antibacterial activity against multidrug-resistant Staphylococcus aureus isolate 2224 in presence of methicillin by broth microdilution assay; assay type: functional; outline: as §3
Staphylococcus aureus [12] = test: Synergistic antibacterial activity against multidrug-resistant Staphylococcus aureus isolate 1344 in presence of cloxacillin by broth microdilution assay; assay type: functional; outline: as §3
Staphylococcus aureus [13] = test: Synergistic antibacterial activity against multidrug-resistant Staphylococcus aureus isolate 3589 in presence of cloxacillin by broth microdilution assay; assay type: functional
Staphylococcus aureus [14] = test: Synergistic antibacterial activity against multidrug-resistant Staphylococcus aureus isolate 3332 in presence of cloxacillin by broth microdilution assay; assay type: functional; outline: as §2
Staphylococcus aureus [15] = test: Synergistic antibacterial activity against multidrug-resistant Staphylococcus aureus isolate 2516 in presence of cloxacillin by broth microdilution assay; assay type: functional; outline: as §2
Staphylococcus aureus [16] = test: Synergistic antibacterial activity against multidrug-resistant Staphylococcus aureus isolate 1136 in presence of cefuroxime by broth microdilution assay; assay type: functional; outline: as §3
Staphylococcus aureus [17] = test: Synergistic antibacterial activity against multidrug-resistant Staphylococcus aureus isolate 757 in presence of cefuroxime by broth microdilution assay; assay type: functional
Staphylococcus aureus [18] = test: Synergistic antibacterial activity against multidrug-resistant Staphylococcus aureus isolate 2224 in presence of cefuroxime by broth microdilution assay; assay type: functional; outline: as §3
Staphylococcus aureus [19] = test: Synergistic antibacterial activity against multidrug-resistant Staphylococcus aureus isolate 3580 in presence of cefuroxime by broth microdilution assay; assay type: functional
Staphylococcus aureus [20] = test: Synergistic antibacterial activity against multidrug-resistant Staphylococcus aureus isolate 2901 in presence of meropenem by broth microdilution assay; assay type: functional; outline: as §2
Staphylococcus aureus [21] = test: Synergistic antibacterial activity against multidrug-resistant Staphylococcus aureus isolate 3332 in presence of meropenem by broth microdilution assay; assay type: functional; outline: as §2
Staphylococcus aureus [22] = test: Synergistic antibacterial activity against multidrug-resistant Staphylococcus aureus isolate 3411 in presence of meropenem by broth microdilution assay; assay type: functional
Staphylococcus aureus [23] = test: Synergistic antibacterial activity against multidrug-resistant Staphylococcus aureus isolate 2919 in presence of meropenem by broth microdilution assay; assay type: functional; outline: as §2
Staphylococcus aureus [24] = test: Synergistic antibacterial activity against multidrug-resistant Staphylococcus aureus isolate 2490 assessed as fractional Inhibitory concentration index in presence of amoxicillin by broth microdilution assay; assay type: functional
Outline: (§4)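 CLSI broth microdilution run on clinical MRSA isolates with each β-lactam alone, the test agent alone, and the two combined; agents dissolved in DMSO. Growth inhibition was read by eye. FIC index = FIC(compound) + FIC(β-lactam), where each FIC is the MIC in combination divided by the MIC alone. An index ≤0.5 was taken as synergy.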

Staphylococcus aureus [25] = test: Synergistic antibacterial activity against multidrug-resistant Staphylococcus aureus isolate 231 assessed as fractional Inhibitory concentration index in presence of amoxicillin by broth microdilution assay; assay type: functional; outline: as §4
Staphylococcus aureus [26] = test: Synergistic antibacterial activity against multidrug-resistant Staphylococcus aureus isolate 1136 assessed as fractional Inhibitory concentration index in presence of amoxicillin by broth microdilution assay; assay type: functional; outline: as §4
Staphylococcus aureus [27] = test: Synergistic antibacterial activity against multidrug-resistant Staphylococcus aureus isolate 1717 assessed as fractional Inhibitory concentration index in presence of amoxicillin by broth microdilution assay; assay type: functional; outline: as §4
Staphylococcus aureus [28] = test: Synergistic antibacterial activity against multidrug-resistant Staphylococcus aureus isolate 3580 assessed as fractional Inhibitory concentration index in presence of amoxicillin by broth microdilution assay; assay type: functional
Staphylococcus aureus [29] = test: Synergistic antibacterial activity against multidrug-resistant Staphylococcus aureus isolate 2919 assessed as fractional Inhibitory concentration index in presence of methicillin by broth microdilution assay; assay type: functional
Staphylococcus aureus [30] = test: Synergistic antibacterial activity against multidrug-resistant Staphylococcus aureus isolate 3332 assessed as fractional Inhibitory concentration index in presence of cloxacillin by broth microdilution assay; assay type: functional
Staphylococcus aureus [31] = test: Synergistic antibacterial activity against multidrug-resistant Staphylococcus aureus isolate 1344 assessed as fractional Inhibitory concentration index in presence of cefuroxime by broth microdilution assay; assay type: functional; outline: as §4
Staphylococcus aureus [32] = test: Synergistic antibacterial activity against multidrug-resistant Staphylococcus aureus isolate 2224 assessed as fractional Inhibitory concentration index in presence of cefuroxime by broth microdilution assay; assay type: functional; outline: as §4
Staphylococcus aureus [33] = test: Synergistic antibacterial activity against multidrug-resistant Staphylococcus aureus isolate 85 assessed as fractional Inhibitory concentration index in presence of cefuroxime by broth microdilution assay; assay type: functional
Staphylococcus aureus [34] = test: Synergistic antibacterial activity against multidrug-resistant Staphylococcus aureus isolate 417 assessed as fractional Inhibitory concentration index in presence of meropenem by broth microdilution assay; assay type: functional
Staphylococcus aureus [35] = test: Synergistic antibacterial activity against multidrug-resistant Staphylococcus aureus isolate 1344 assessed as fractional Inhibitory concentration index in presence of meropenem by broth microdilution assay; assay type: functional; outline: as §4
Staphylococcus aureus [36] = test: Synergistic antibacterial activity against multidrug-resistant Staphylococcus aureus isolate 2895 assessed as fractional Inhibitory concentration index in presence of meropenem by broth microdilution assay; assay type: functional
[37] = Oral bioavailability in Sprague-Dawley rat at 50 mg/kg by UPLC-MS/MS analysis; assay type: ADME, organism-based; settings: in vivo
Outline: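 Male Sprague–Dawley rats (250-280 g) dosed IV at 1 mg/kg or by oral feeding at 50 mg/kg. Jugular blood taken from 5 to 420 min (IV) or 2 to 600 min (oral). Plasma proteins precipitated with methanol, then analysed by UPLC-MS/MS with positive ESI. Parameters from non-compartmental analysis.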

CCCCCCCCCNc1ccc(F)c(C(N)=O)c1F
MIC (Staphylococcus aureus [1]): 16 µg/mL (≈ 53.6 µM)
MIC (Staphylococcus aureus [2]): 16 µg/mL (≈ 53.6 µM)
MIC (Staphylococcus aureus [3]): 16 µg/mL (≈ 53.6 µM)
MIC (Staphylococcus aureus [4]): 16 µg/mL
MIC (Staphylococcus aureus [5]): 4 µg/mL
MIC (Staphylococcus aureus [6]): 8 µg/mL
MIC (Staphylococcus aureus [7]): 8 µg/mL
MIC (Staphylococcus aureus [8]): 4 µg/mL
MIC (Staphylococcus aureus [9]): 4 µg/mL
MIC (Staphylococcus aureus [10]): 4 µg/mL
MIC (Staphylococcus aureus [11]): 2 µg/mL
MIC (Staphylococcus aureus [12]): 1 µg/mL
MIC (Staphylococcus aureus [13]): 2 µg/mL
MIC (Staphylococcus aureus [14]): 2 µg/mL
MIC (Staphylococcus aureus [15]): 2 µg/mL
MIC (Staphylococcus aureus [16]): 2 µg/mL
MIC (Staphylococcus aureus [17]): 2 µg/mL
MIC (Staphylococcus aureus [18]): 2 µg/mL
MIC (Staphylococcus aureus [19]): 2 µg/mL
MIC (Staphylococcus aureus [20]): 4 µg/mL
MIC (Staphylococcus aureus [21]): 4 µg/mL
MIC (Staphylococcus aureus [22]): 4 µg/mL
MIC (Staphylococcus aureus [23]): 4 µg/mL
fractional inhibitory concentration index (FICI) (Staphylococcus aureus [24]): 0.6
fractional inhibitory concentration index (FICI) (Staphylococcus aureus [25]): 0.5
fractional inhibitory concentration index (FICI) (Staphylococcus aureus [26]): 1
fractional inhibitory concentration index (FICI) (Staphylococcus aureus [27]): 1.1
fractional inhibitory concentration index (FICI) (Staphylococcus aureus [28]): 0.3
fractional inhibitory concentration index (FICI) (Staphylococcus aureus [29]): 0.4
fractional inhibitory concentration index (FICI) (Staphylococcus aureus [30]): 0.4
fractional inhibitory concentration index (FICI) (Staphylococcus aureus [31]): 0.3
fractional inhibitory concentration index (FICI) (Staphylococcus aureus [32]): 0.3
fractional inhibitory concentration index (FICI) (Staphylococcus aureus [33]): 0.3
fractional inhibitory concentration index (FICI) (Staphylococcus aureus [34]): 0.2
fractional inhibitory concentration index (FICI) (Staphylococcus aureus [35]): 2
fractional inhibitory concentration index (FICI) (Staphylococcus aureus [36]): 2.1
bioavailability [37]: 13%
